According to ChEMBL document CHEMBL2021808, “Chemical synthesis and biological evaluation of triazole derivatives as inhibitors of InhA and antituberculosis agents” (Eur J Med Chem, 2012):
≈ marks a conversion by molar mass, not a printed value. Calls of active or inactive are those of the source. The rule behind the calls is not given here.

How the values were obtained:
[1] = molecular target: T1, Enoyl-[acyl-carrier-protein] reductase [NADH] (Mycobacterium tuberculosis) (UniProt P9WGR1); experiment: Inhibition of Mycobacterium tuberculosis recombinant InhA expressed in Escherichia coli using trans-2-dodecenoyl-coenzyme-A as substrate at 50 uM
T1 sequence (whole entry): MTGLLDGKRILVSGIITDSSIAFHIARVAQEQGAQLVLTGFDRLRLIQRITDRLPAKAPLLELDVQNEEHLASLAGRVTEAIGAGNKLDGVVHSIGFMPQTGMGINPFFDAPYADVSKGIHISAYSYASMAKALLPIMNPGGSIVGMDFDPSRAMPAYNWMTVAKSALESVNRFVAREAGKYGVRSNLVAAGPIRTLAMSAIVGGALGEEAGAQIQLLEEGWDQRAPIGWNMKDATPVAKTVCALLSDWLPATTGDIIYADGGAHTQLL
Procedure, shortened: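 Recombinant InhA was expressed in E. coli and purified. Reactions with DD-CoA substrate, NADH and inhibitor were run in 30 mM PIPES, 150 mM NaCl, pH 6.8, and started by adding InhA (100 nM final). Percent inhibition was calculated from initial velocity against a no-inhibitor control. Run in triplicate.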

[2] = tested on: Mycobacterium tuberculosis; experiment: Antimycobacterial activity against Mycobacterium tuberculosis H37Rv by two-fold serial dilution method; format: functional
Procedure, shortened: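 A single colony was grown in complete Middlebrook 7H9 at 37 °C to exponential phase (about 10⁸ CFU/mL, OD600 0.8–1.0). Cultures were diluted to about 10⁷ CFU/mL and streaked onto plates with two-fold dilutions of compound. MIC is the minimal inhibitory concentration.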

In the case of `CCCCCCc1cn(Cc2ccccc2)nn1`, the inhibition [1] is reported as 21% and the MIC [2] is reported as 25 µg/mL (≈ 103 µM).

With `CCCCCCCCc1cn(Cc2ccccc2)nn1` the inhibition [1] was 34% and the MIC [2] was greater than 4 µg/mL.

`CCCCCCCCn1cc(-c2cccc(C)c2)nn1` gave an inhibition [1] of 33% and an MIC [2] greater than 4 µg/mL.

In the case of `CCCCCCCCCCc1cn(Cc2cc(OC)cc(OC)c2)nn1`, the inhibition [1] is reported as 24% and the MIC [2] is reported as greater than 4 µg/mL.

`CCCCCCc1cn(Cc2cc(C)cc(C)c2)nn1` showed an inhibition [1] of 19%.

`CCCCCCCCCCc1cn(CCc2ccccc2)nn1` showed an inhibition [1] of 43% and an MIC [2] of 4 µg/mL (≈ 12.8 µM).

Work on `CCCCCCCCCCCCc1cn(CCc2ccccc2OC)nn1` yielded an inhibition [1] of 61% and an MIC [2] of 2 µg/mL (≈ 5.38 µM).

Compound `CCCCCCCCn1cc(Cc2ccccc2)nn1` has an inhibition [1] of 73% and an MIC [2] of 25 µg/mL (≈ 92.1 µM).

Work on `CCCCCCCCCCCCc1cn(Cc2cccc(OC)c2)nn1` yielded an inhibition [1] of 46% and an MIC [2] of 4 µg/mL (≈ 11.2 µM).

Work on `CCCCCCc1cn(CCc2ccccc2)nn1` yielded an inhibition [1] of 10% and an MIC [2] of 10 µg/mL (≈ 38.9 µM).

In the case of `CCCCCCCCCCc1cn(Cc2cccc(Cl)c2)nn1`, the inhibition [1] is reported as 42% and the MIC [2] is reported as 4 µg/mL (≈ 12 µM).

`CCCCCCc1cn(Cc2cccc(OC)c2)nn1` was tested, and the inhibition [1] was “inactive” and the MIC [2] was greater than 4 µg/mL.

`CCCCCCCCCCCCn1cc(Cc2ccccc2)nn1` gave an inhibition [1] of 58% and an MIC [2] of 25 µg/mL (≈ 76.3 µM).

For `CCCCCCCCCCCCn1cc(COc2ccc(Cl)cc2OC)nn1`, the inhibition [1] was 35% and the MIC [2] was greater than 4 µg/mL.

In the case of `CCCCCCCCCCCCn1nncc1CCc1ccccc1`, the inhibition [1] is reported as 9% and the MIC [2] is reported as greater than 4 µg/mL.

For `CCCCCCCCCCCCc1cn(CCc2ccc(OC)c(OC)c2)nn1`, the inhibition [1] was “inactive” and the MIC [2] was 0.25 µg/mL (≈ 0.623 µM).

Work on `CCCCCCCCc1cn(CCc2ccccc2C)nn1` yielded an inhibition [1] of 37% and an MIC [2] of 2 µg/mL (≈ 6.68 µM).

Work on `CCCCCCCCCCCCn1cc(COc2ccccc2)nn1` yielded an inhibition [1] of 54% and an MIC [2] of 2 µg/mL (≈ 5.82 µM).

With `CCCCCCCCCCc1cn(CCc2ccccc2OC)nn1` the inhibition [1] was 48% and the MIC [2] was 2 µg/mL (≈ 5.82 µM).

`CCCCCCCCCn1cc(Cc2ccccc2)nn1` gave an inhibition [1] of 75% and an MIC [2] of 25 µg/mL (≈ 87.6 µM).

With `CCCCCCCCCCc1cn(Cc2ccccc2)nn1` the inhibition [1] was 44% and the MIC [2] was greater than 4 µg/mL.

`CCCCCCCCCCCCc1cn(CCc2ccccc2)nn1` showed an inhibition [1] of 67% and an MIC [2] of 4 µg/mL (≈ 11.7 µM).

Work on `CCCCCCCCCCc1cn(CCc2ccccc2C)nn1` yielded an inhibition [1] of 58% and an MIC [2] of 2 µg/mL (≈ 6.11 µM).

Work on `CCCCCCCCCCCCn1cc(COc2ccc(Cl)cc2Cl)nn1` yielded an inhibition [1] of less than 5% and an MIC [2] of 4 µg/mL (≈ 9.7 µM).

With `CCCCCCCCCCCCn1cc(CCc2ccccc2)nn1` the MIC [2] was 0.5 µg/mL (≈ 1.46 µM).

In the case of `CCCCCCCCCCCCc1cn(Cc2ccccc2)nn1`, the inhibition [1] is reported as 52% and the MIC [2] is reported as greater than 4 µg/mL.

`CCCCCCc1cn(Cc2cccc(Cl)c2)nn1` was tested, and the inhibition [1] was “inactive” and the MIC [2] was 4 µg/mL (≈ 14.4 µM).

In the case of `CCCCCCCCCCc1cn(CCc2ccc(OC)c(OC)c2)nn1`, the inhibition [1] is reported as 21% and the MIC [2] is reported as 2 µg/mL (≈ 5.35 µM).

Work on `CCCCCCCCCCc1cn(Cc2cccc(OC)c2)nn1` yielded an inhibition [1] of 20% and an MIC [2] greater than 4 µg/mL.

In the case of `CCCCCCCCn1cc(-c2cccc(O)c2)nn1`, the inhibition [1] is reported as “inactive”.

With `CCCCCCCCCCc1cnnn1CCc1ccccc1` the inhibition [1] was 33% and the MIC [2] was greater than 4 µg/mL.
